# Out of some 330,000 compounds screened, about 2,000 (0.61%) were called active. The full list was thinned out, with actives kept by preference. Values without a mark were called inactive.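 How the source made its calls: active means inhibition above that plate's mean sample inhibition plus 3 SD (cut at about 26% in these data); inactive means the rest.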
# Assay: ATP-evoked calcium signal inhibitors, parental CHO, primary screen, counter-screen for OX1R antagonist project, cell-based, fluorescence, Fluo-8 calcium dye (AID 463079);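 further: 0% = ATP-challenged DMSO wells and 100% = DMSO wells without ATP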
# Settings: parental CHO-K1, ATP-induced calcium, Fluo-8 fluorescence; at 5.6 µM; hits give high values
# In short: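 Material – parental CHO cells · Reagent – ATP stimulus · Compound – single nominal dose of 5.6 µM per compound · Detection – Fluo-8 fluorescence · Read-out basis – percent inhibition of calcium signal · Controls – ATP-challenged DMSO wells low, unchallenged DMSO wells high · Repeats – no replicates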
row,Compound,inhibition
1,COc1ccc(NC2CCCN(C(=O)c3ccncc3)C2)cc1 (configuration not stated),-8.33%
2,CC(=O)c1c(C)[nH]c(C(=O)COc2ccc3c(C)cc(=O)oc3c2)c1C,1.48%
3,COc1cc(OC)c2c(-c3cccc(-c4cccc(N)c4)c3)cc(=O)oc2c1,-15.7%
4,c1ccc2c(c1)OCC(CNc1ncnc3nc[nH]c13)O2 (configuration not stated),76% (active)
5,Oc1ccccc1CN1CCN(C(c2ccccc2)c2ccccc2)CC1,-33.9%
6,Cc1nc(CNS(=O)(=O)c2cc([N+](=O)[O-])ccc2C)cs1,-14.4%
7,CCC(C(=O)OCC(=O)Nc1ccc(C(=O)Nc2ccc(OC)cc2)cc1)c1ccccc1 (configuration not stated),2.63%
8,COc1ccccc1NC(=O)/C=C/C(N)=O,-0.46%
9,Cn1nccc1C(=O)NC1CCCc2c1cnn2-c1ccc(F)cc1F (configuration not stated),45.4% (active)
10,CCN(CC)S(=O)(=O)c1ccc(N(C)Cc2cccc(OC)c2OC)nc1,28.5%
11,CN(C)c1ccc(C=C2C(=O)OC3(CCCC3)OC2=O)cc1,-4.66%
12,Cc1ccc(S(=O)(=O)N2[C@@H](c3cccc(Cl)c3)C(C(=O)O)=CC[C@H]2c2ccc(Cl)c(Cl)c2)cc1,36.9% (active)
13,COc1cc(C(=O)NCc2nnc(SCC(=O)c3ccc(Cl)cc3)o2)cc(OC)c1OC,-35.5%
14,CNS(=O)(=O)c1ccc(C(=O)NCC(=O)NCCc2ccc3c(c2)OCCO3)cc1,-17.8%
15,CCOC(=O)COn1c(=O)c(-c2ccc(OCC)cc2)[n+]([O-])c2ccccc21,-6.3%
16,CCn1ccnc1CN(C)C(=O)c1cc(COc2ccc(-n3cncn3)cc2)on1,-9.68%
17,Cc1cc(C(=O)O)c(S(C)(=O)=O)s1,-2.26%
18,Cn1nccc1C(=O)NC1CCCc2c1cnn2-c1ccccc1F (configuration not stated),48.7% (active)
19,Cc1nc2nc(CSc3nc4ccccc4s3)cc(=O)n2[nH]1,-18.4%
20,Cc1ccc(C)c(S(=O)(=O)Nc2cccc(-n3cnnn3)c2)c1,-1.77%
21,Cc1c(Cl)cccc1NC(=S)N(Cc1ccccc1)Cc1cccnc1,-0.95%
22,CCCCn1c(SCC(=O)N2CCC(C(=O)OCC)CC2)nc2cc(S(N)(=O)=O)ccc21,-21.9%
23,COc1cc(F)c(C2=CC(=O)CC(C)(C)C2)cc1F,-13.2%

row,Compound,inhibition
1,CN(C(=O)CN(CCO)CC(=O)N(C)C(C)(C)Cc1ccccc1)C(C)(C)Cc1ccccc1,52.8% (active)
2,O=C(Cc1ccc(Cl)cc1)NC(=S)Nc1ccccc1O,39% (active)
3,CC(=O)Nc1ccc(S(=O)(=O)NCCC(=O)N2CCN(c3ccccc3Cl)CC2)cc1,-3.47%
4,Cc1ccc(S(=O)(=O)N(Cc2cc3ccccc3[nH]c2=O)CC2CCCO2)cc1 (configuration not stated),-27.8%
5,CSc1ccc(S(=O)(=O)NCC(=O)OCC(=O)NC2(C#N)CCCCC2)cc1[N+](=O)[O-],-8.63%
6,CC(NC(=S)Nc1ccc(OC(F)F)cc1)c1ccc(F)cc1 (configuration not stated),14.7%
7,COc1ccc(-c2noc(CCC(=O)N3CCN(c4cccc(C)c4)CC3)n2)cc1,-7.6%
8,CCOC(=O)c1ccc(NC(=O)Cn2cnc3cc(C)c(C)cc32)cc1,56.1% (active)
9,NC(N)=N/N=C/c1ccc(OCc2ccc(Cl)cc2Cl)cc1,64.6% (active)
10,CCCN1C(=O)C(NS(=O)(=O)c2ccc(N)cc2)(C(F)(F)F)C(C(=O)OC)=C1C (configuration not stated),-9.93%
11,CC1(C)C2CCC1(C)C(OC(=O)c1ccc(O)cc1)C2 (configuration not stated),76.2% (active)
12,COc1ccc(-c2noc(C(C)NS(=O)(=O)c3ccc(NC(C)=O)cc3)n2)cc1 (configuration not stated),-2.83%
13,CCc1ccccc1N1C(=O)C2C3CC(=O)C(c4ccccc43)C2C1=O (configuration not stated),29.8% (active)
14,CC(=O)c1c(C)n(-c2ccc(C)cc2)c2ccc(O)cc12,81.6% (active)
15,Cc1ccc(CN(Cc2cccnc2)C(=S)Nc2cccc(Cl)c2C)cc1,-2.11%
16,COc1ccc(C(=O)Nc2cc(C)ccc2NC(=O)COc2ccccc2)cc1,-7.7%
17,COCCOC(=O)c1[nH]c2c(c1C)C(=O)CC(c1ccc(OC)cc1)C2 (configuration not stated),-15.7%
18,CCC(C(=O)Nc1ccc(C(C)C)cc1)c1ccccc1 (configuration not stated),54% (active)
19,CC[C@]1(C(=O)OC)[C@H]2C(=O)N(Cc3ccccc3)C(=O)[C@H]2[C@H]2CN=C(SCc3ccc(C#N)cc3)N21,-26.6%
20,CSCCC(C(=O)NC1=NCCS1)N1C(=O)c2ccccc2C1=O (configuration not stated),1.01%
21,COc1ccccc1C(=O)C(O)c1ccccc1OC (configuration not stated),-2.08%
22,Cc1ccc(C)c(Cn2nnc3c(=O)[nH]c(C(=O)Nc4ccc(F)cc4)nc32)c1,-8.13%
23,COC(=O)Nc1ncc(CN2CCCCC2)s1,0.87%

row,Compound,inhibition
1,CC1CCCCN1CCCNC(=O)Cn1ncc2c([nH]c3ccccc32)c1=O (configuration not stated),-10.7%
2,COCc1c(C(=O)OCC(=O)Nc2ccc(OC(F)F)cc2)oc2ccccc12,-11.9%
3,COc1cc(C(=O)N2CCN(C/C=C/c3ccccc3)CC2)cc(OC)c1C,-10.8%
4,Cc1ccc(O/C=C2\OC(=O)c3ccccc32)cc1,3.04%
5,NC(=O)c1ccc(-c2csnn2)cc1,-15.6%
6,Cc1occc(=O)c1OCc1ccc(F)cc1,-7.75%
7,CCN(CC)S(=O)(=O)c1ccc(N(C)Cc2ccc(C(F)(F)F)cc2)nc1,43.6% (active)
8,O=S(=O)(NC1CC2CCC1C2)c1ccc(Cl)cc1 (configuration not stated),-7.07%
9,COc1ccc(OC)c(-c2csc(NC(=O)COC(=O)C3CC3)n2)c1,-16.7%
10,COc1ccc(C)cc1S(=O)(=O)N1CCN(S(=O)(=O)c2cc(C(=O)O)ccc2C)CC1,-11.5%
11,COc1ccc(NC(=O)CSCc2ccc([N+](=O)[O-])cc2)cc1OC,-6.67%
12,COc1ccc(-c2noc(CN(C)S(=O)(=O)c3ccc(C)cc3)n2)cc1,38.9% (active)
13,CN1C(=O)c2cccc3c(N)ccc(c23)C1=O,49.2% (active)
14,O=C(O)c1ccccc1CSc1nc2ccccc2s1,-0.85%
15,Cc1ccc(SC(=O)COc2ccc(C)c(C)c2)cc1,11.9%
16,CCCc1ccc(-c2csc(NC(=O)Cc3cccs3)n2)cc1,-13.1%
17,O=C(CSc1nc(-c2ccccc2)cs1)Nc1cccc([N+](=O)[O-])c1,-15.2%
18,Nc1ncnc2c1ncn2[C@@H]1O[C@H](CNS(=O)(=O)c2ccc(-c3ccno3)s2)[C@@H](O)[C@H]1O,-2.72%
19,O=C1CC(N2CCN(C(c3ccccc3)c3ccccc3)CC2)C(=O)N1 (configuration not stated),-12.9%
20,Cc1ccc(C(=O)OC2CCCN(C)C2)cc1 (configuration not stated),-15%
21,COCCCNC(=O)c1ccc(CNS(=O)(=O)c2ccc(NC(C)=O)cc2)cc1,-6.87%
22,O=[N+]([O-])/C=C/c1ccc2c(ccn2Cc2ccccc2)c1,42% (active)
23,CSc1nccc(NC(=O)c2ccc(C(C)(C)C)cc2)n1,33.6% (active)

row,Compound,inhibition
1,COc1cc(C(=O)NCCOC(=O)c2cccc(N(C)C)c2)cc(OC)c1OC,-13.3%
2,Cc1nn(C)cc1C(=O)c1ccccc1,-6.65%
3,O=C(Nc1ccc(NC(=O)c2ccco2)c(Cl)c1)c1cccc([N+](=O)[O-])c1,-6.79%
4,COc1ccc(C(=O)Nc2cc(S(=O)(=O)N3CCCC3)ccc2Cl)cc1,-15.8%
5,Cc1cccn2c(=O)c(/C=C(\C#N)C(N)=O)c(N3CCCCCC3)nc12,-34.3%
6,CN(C)CCCNC(=S)N1CCN(c2nc(-c3ccccc3)cs2)CC1,-5.41%
7,CCS(=O)(=O)c1ccc(O)c(NC(=O)COc2ccc(Cl)cc2)c1,-4.26%
8,COc1cc(OC)c(N2CC(C(=O)Nc3cc(Cl)ccc3N3CCOCC3)CC2=O)cc1Cl (configuration not stated),-16.6%
9,CCCCNC(=O)C(C)N(CCN(C)C)C(=O)CCCCCN1C(=O)NC(c2ccc(Cl)cc2)C(C(=O)OCc2ccccc2)=C1C (configuration not stated),-17%
10,COc1cc(NC(=O)CSc2nnc3ccc(-c4ccncc4)nn23)cc(OC)c1,-9.28%
11,CCC(=O)Nc1ccc(-c2ccc(N3CCCCC3)nn2)cc1,-16%
12,CS(=O)(=O)N(CC(=O)Nc1ccc(Cl)c(Cl)c1)C1CCCCC1,-5.86%
13,O=C(CNC(=O)c1ccc(Br)o1)NCC1CCCO1 (configuration not stated),4.99%
14,Oc1oc(-c2ccccc2Br)nc1/C=N/c1ccccn1,1.24%
15,CC(C)(C)c1ccc(CCC2OCC(CN3CCOCC3)O2)cc1 (configuration not stated),-9.27%
16,CC(C)CC(CC(C)C)=NNC(=O)c1ccc(CSc2nncn2C)cc1,-6.24%
17,O=C(O)c1ccc2c3c(cccc13)C(=O)N(OS(=O)(=O)c1ccccc1)C2=O,-10.1%
18,COC(=O)c1sc(-c2ccc(C(C)(C)C)cc2)cc1NC(=O)/C=C/C(=O)O,38.8% (active)
19,Cc1cc(Cl)c2oc(C(=O)N(C)C(C)c3ccccn3)c(C)c2c1 (configuration not stated),-25.6%
20,O=S(=O)(c1ccc(Cl)s1)N1CCC2(CC1)OCCO2,-9.61%
21,CCOC(=O)c1c(CN2CCOCC2)n(-c2ccccc2)c2ccc(O)cc12,-10.2%
22,CC(=O)c1ccc(NC(=S)NC(=O)CC(C)C)cc1,7.82%
23,COc1cc(SC#N)ccc1N=Cc1c(C)[nH]n(-c2ccc(C)cc2)c1=O,96.8% (active)
